TCR CD3 inh: inhibitors of human TCR-CD3 interaction, primary screen, biochemical, fluorescence, TAMRA-labeled TCR probe. inhibition, % at 9.4 µM. 0.37% of 360,000 active. AID 651800, 2012;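 also: recombinant mutant TCR 2C K166C tagged with TAMRA read by polarization; 0% = receptor in buffer alone and 100% = receptor with positive control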
SIAE inh: human SIAE inhibitors, primary screen, biochemical, fluorescence polarization, FP-Rh probe, 1536-well HTS; 0.69% of 370,000 active; SIAE FP-Rh probe binding; inhibition, % at 9.66 µM; Sialate O-acetylesterase (Homo sapiens), Q9HAT2;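 active = inhibition above a cutoff: mean of compounds within the control limits plus 3 SD of those, cut at about 17% in these data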;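 also: 0% = plate median of compound wells and 100% = probe without SIAE protein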
mABHD4 FP: ABHD4 inhibitors, primary screen, biochemical, fluorescence polarization, mouse; (Lyso)-N-acylphosphatidylethanolamine lipase (Mus musculus), Q8VD66; purified mABHD4, FP-Rh probe fluorescence polarization; inhibition, % at 8.92 µM; 0.54% of 370,000 active;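 active = inhibition exceeding the mean over every tested compound plus 3 SD, cut at about 30% in these data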;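 also: 0% = plate median of compound wells and 100% = S159A mutant with DMSO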
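Assay system: wild-type mouse ABHD4 protein; compound: single nominal dose of 8.92 µM, 0.89% DMSO final; schedule: 45 min + 60 min at 25 °C; measured by: FP readout, ex 525 nm / em 598 nm; evaluation: % inhibition of FP-Rh probe binding versus controls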
ARNT-TACC3 inh: disruptors of ARNT/TACC3 protein interaction, primary screen, biochemical, AlphaScreen, single concentration. 0.66% of 390,000 active. inhibition, % at 9.99 µM. AID 623870, 2012. Transforming acidic coiled-coil-containing protein 3 (Homo sapiens), Q9Y6A5. AlphaScreen His-ARNT PAS-B/GST-TACC3 binding, luminescence; TACC3 fragment carries E629A point mutation;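 active = mean inhibition of replicates at least 50% and at least half of replicates each reaching 50%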;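 also: 0% = complete ARNT plus TACC3 wells and 100% = ARNT alone without TACC3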
HTRA1 inhibitor: HTRA1 serine protease inhibitors, primary screen, biochemical, fluorescence polarization, HTS; recombinant HTRA1, FP-rhodamine activity-based probe; inhibition, % at 5.96 µM; 0.5% of 340,000 active; in the data active = inhibition above about 36%;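 also: 0% = enzyme with DMSO and 100% = wells lacking enzyme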
Target sequence (Q92743 whole entry, looked up): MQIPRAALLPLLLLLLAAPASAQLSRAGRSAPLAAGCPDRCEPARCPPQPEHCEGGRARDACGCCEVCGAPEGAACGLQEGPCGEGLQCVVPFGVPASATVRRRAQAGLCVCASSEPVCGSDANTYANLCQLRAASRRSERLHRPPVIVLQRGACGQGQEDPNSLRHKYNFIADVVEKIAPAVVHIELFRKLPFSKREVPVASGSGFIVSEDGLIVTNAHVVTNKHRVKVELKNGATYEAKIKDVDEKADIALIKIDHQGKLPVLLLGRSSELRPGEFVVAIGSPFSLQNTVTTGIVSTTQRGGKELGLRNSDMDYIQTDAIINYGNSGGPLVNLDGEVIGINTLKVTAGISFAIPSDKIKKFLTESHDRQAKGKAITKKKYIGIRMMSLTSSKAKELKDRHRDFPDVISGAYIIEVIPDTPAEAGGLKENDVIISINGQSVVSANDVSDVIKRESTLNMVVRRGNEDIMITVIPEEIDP
HTRA1 conf: HTRA1 protease inhibitors, retest, confirmation, biochemical, fluorescence polarization; inhibition, % at 5.96 µM; AID 540248, 2011; shares compounds with HTRA1 inhibitor; 66% of 1,600 active; recombinant HTRA1, FP-rhodamine activity-based probe;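 active = mean inhibition over three repeats above a set limit taken from the earlier primary screen, cut at about 37% in these data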;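 also: 0% = HTRA1 with DMSO and 100% = wells lacking HTRA1; inhibitors block probe binding so polarization drops and inhibition rises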
BSA TAMRA ctr: compounds interfering with TAMRA-BSA probe, counter-screen for TCR-CD3 interaction inhibitor project, biochemical, fluorescence, TAMRA-labeled BSA; 10% of 1,200 active; inhibition, % at 9.4 µM; shares compounds with TCR CD3 inh; AID 652035, 2013; TAMRA-labeled BSA probe fluorescence counterscreen; in the data active = inhibition above about 23%;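 also: 0% = buffer low control and 100% = reference high control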
TCR-CD3 conf: TCR-CD3 interaction inhibitors, retest, confirmation, biochemical, fluorescence, TAMRA-labeled TCR probe. shares compounds with TCR CD3 inh. TAMRA-labeled TCR probe fluorescence binding assay. inhibition, % at 9.4 µM. 48% of 1,200 active. AID 652036, 2013
ABHD4 confirm: ABHD4 inhibitors, retest, confirmation, biochemical, fluorescence polarization, mouse | 55% of 1,800 active | inhibition, % at 8.92 µM | shares compounds with mABHD4 FP | purified mABHD4, FP-Rh probe fluorescence polarization;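 active = mean inhibition across replicates above the hit cutoff set in the primary screen, cut at about 30% in these data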;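 also: 0% = wild-type ABHD4 with DMSO and 100% = catalytically dead S159A mutant with DMSO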
* marks the source's active call; other numbers are inactive results; / = no result shown. A selection: hits, their analogues and other compounds. The true share with any hit is near 1.8%. Rule as the data show it, unless noted: active = inhibition above about 19%; inactive = the rest.

SMILES	TCR CD3 inh	SIAE inh	mABHD4 FP	ARNT-TACC3 inh	HTRA1 inhibitor	HTRA1 conf	ABHD4 confirm	others
CO[C@@H]1CN(C)C(=O)c2cc(NC(=O)c3cnccn3)ccc2OC[C@H](C)N(C(C)=O)C[C@H]1C	/	/	/	0	/	/	/
C[C@H]1CCCCO[C@H](CN(C)C(=O)c2ccccc2)[C@@H](C)CN([C@@H](C)CO)C(=O)c2cc(NC(=O)Cc3ccccc3)ccc2O1	/	/	/	-14	/	/	/
C[C@@H]1CN([C@@H](C)CO)C(=O)c2cc(C3=CCCCC3)cnc2O[C@@H]1CN(C)C(=O)NC1CCCC1	/	/	/	0	/	/	/
CCc1ccc(/C=C/C(=O)c2cc(Br)ccc(=O)c2O)cc1	-7	13	38*	/	67*	66*	10
COc1ccc(-c2nc3cc(C)ccn3c2NCc2ccc3c(c2)OCO3)cc1	0	3	-5	23	6	/	/
Cc1cc(C(=O)N/N=C/c2ccc(O)c(O)c2O)c(C)n1-c1ccccc1	30*	15	61*	41	67*	67*	47*	BSA TAMRA ctr=-18;TCR-CD3 conf=29*
COc1cc(C2Nc3c(F)cccc3C3C=CCC32)cc(Br)c1OC (stereo unspecified)	1	4	5	0	-4	/	/
CC(C)(C)c1ccc(C(=O)NNc2cc(N3CCOCC3)nc(N3CCOCC3)n2)cc1	5	-3	1	7	10	/	/
N#C/C(=C\c1ccc(O)c(O)c1)C(=O)Nc1ccccc1	12	10	73*	1	68*	177*	43*
COc1ccc(C(=O)N2C[C@@H]3[C@H](c4ccccc42)[C@H](CO)N3C(=O)c2cccc(F)c2)cc1	/	/	/	-6	/	/	/
Cc1ccn2c(C(=O)NN=C3CCCCCCC3)c(C)nc2c1	7	-2	5	-11	9	/	/
Cc1ccc2c(c1)c1ccc3c(c1n2C)C(=O)C=CC3=O	0	-9	68*	-1	40*	62*	85*
CC(Nc1cccc2ccccc12)C(=O)N/N=C/c1ccccn1 (stereo unspecified)	-5	9	48*	67*	46*	5	16
NC(=S)N=Nc1c(O)cc(O)c2[nH]c(=O)ccc12	30*	12	34*	64*	61*	43*	77*
O=C(O)c1ccccc1NS(=O)(=O)c1ccc(N/N=C/c2cccc(O)c2O)c([N+](=O)[O-])c1	25*	0	86*	-7	74*	78*	77*	BSA TAMRA ctr=-19;TCR-CD3 conf=24*
Cc1ccc(S(=O)(=O)N(C)C[C@@H]2Oc3ccc(NC(=O)Nc4ccc(C(F)(F)F)cc4)cc3CC(=O)N([C@H](C)CO)C[C@H]2C)cc1	/	/	/	25	/	/	/
C[C@@H](NC(=O)/C(C#N)=C/c1ccc(O)c(O)c1)c1ccccc1	3	11	54*	1	68*	91*	28
Cc1ccc(S(=O)(=O)n2nc(C)cc2N)cc1	2	0	2	-3	7	/	/
Cc1noc(C)c1S(=O)(=O)N(C)C[C@@H]1Oc2ccc(NC(=O)CCCN(C)C)cc2C(=O)N([C@@H](C)CO)C[C@@H]1C	/	/	/	3	/	/	/
Cc1ccc(O)c(N=Cc2cc(Cc3ccccc3)cc([N+](=O)[O-])c2O)c1	5	-6	35*	-1	58*	61*	16
COc1ccc2noc3c2c1C(=O)c1ccccc1-3	22*	18*	54*	22	63*	45*	29	BSA TAMRA ctr=44*;TCR-CD3 conf=29*
Cc1cc(N/N=C/c2ccccc2)nc(NCc2ccccc2)n1	3	0	12	10	-6	/	/
CNc1ccc(Br)cc(C(=O)/C=C/c2cccc(OC)c2OC)c1=O	10	12	39*	14	39*	32	34*
O=C1c2ccccc2C(=O)N1Cc1ccco1	7	2	5	-3	-2	/	/
O=C(O)C(Cc1ccccc1)N1C(=O)/C(=C/C=C/c2ccco2)SC1=S (stereo unspecified)	16	11	42*	2	37*	15	-67
SMILES	TCR CD3 inh	SIAE inh	mABHD4 FP	ARNT-TACC3 inh	HTRA1 inhibitor	HTRA1 conf	ABHD4 confirm	others
CCc1c(C(=O)O)[nH]c2ccc(Br)cc12	7	1	8	-7	-13	/	/
Cc1cc(/C=N/Nc2ccc([N+](=O)[O-])cn2)c(C)n1-c1ccc(C(=O)O)cc1	3	17	41*	/	41*	12	59*
Oc1cc(Br)ccc1C=Nc1ccc(N2CCCCC2)cc1	5	3	36*	0	52*	14	13
CC(=O)N1CCN(c2ccc(NCc3cccc4ccccc34)cc2)CC1	3	10	30*	6	37*	26	8
CCCOCc1ccc(O)c2ncccc12	-15	0	5	36	31	/	/
Cc1noc(C)c1NC(=O)N(C)C[C@H]1OCCCC[C@@H](C)Oc2ccc(NS(=O)(=O)c3cn(C)cn3)cc2C(=O)N([C@H](C)CO)C[C@H]1C	/	/	/	-1	/	/	/
Oc1cc(O)cc(/C=C/c2ccc(O)c(O)c2)c1	14	2	32*	19	38*	36*	27
O=C(NN1C(=O)/C(=C/C=C/c2ccco2)SC1=S)c1ccccc1O	0	10	31*	45	40*	19	-26
